Calls of active or inactive are those of the source.
Tests used:
[1] = Half life in mouse brain; assay type: ADME, tissue-based
Method in brief: (§1)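 Peptides at 500 µM final in 15% mouse brain homogenate (washed) or 100% mouse serum, 2.3 mg/mL protein, 50 mM Tris pH 7.4, 37 °C; sampled 0–300 min in triplicate; stopped with acetonitrile, acidified, centrifuged, remaining peptide by RP-HPLC.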

[2] = Protein binding to BSA; assay type: ADME, Bos taurus; conditions: cattle, isolated protein
Method in brief: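 Peptides in mammalian Ringer's solution with 10 g/L BSA and 3.9% dextran, pH 7.4, 37 °C; ultrafiltration (30 kDa cut-off, 2000g, 10 min); total and free peptide by RP-HPLC; % bound = (T−F)/T×100; triplicate.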

[3] = target: Delta-type opioid receptor (Rattus norvegicus, UniProt P33533); experiment: Binding affinity to delta opioid receptor in rat brain synaptosome membrane by radioligand binding assay; assay type: cell membranes
Method in brief: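 Displacement of [3H]Tyr-c[D-Pen-Gly-Phe-D-Pen]-OH 1 nM, 3 h incubation, rat brain synaptosomal membranes (300–500 µg/mL protein), 50 mM Tris–HCl pH 7.4; 10 µM naloxone defines nonspecific binding; duplicate assays, at least three repeats.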

[4] = Distribution coefficient, log D in octanol and […] at pH 7.4; assay type: physicochemical
Method in brief: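 Shake-flask: 50 µg peptide in pre-equilibrated 0.05 M Hepes/0.1 M NaCl pH 7.4 with octanol, vortexed 2 min, centrifuged; both phases quantified by RP-HPLC; D = octanol/buffer ratio; triplicate.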

[5] = target: Delta-type opioid receptor (Mus musculus, UniProt P32300); experiment: Agonist activity at delta opioid receptor in mouse vas deferens assessed as inhibition of electrically-induced twitches; assay type: functional, tissue-based
Method in brief: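 MVD: paired rectangular pulses (1-ms width, 100-ms apart, 9 V/cm, supramaximal) every 10 s; isometric twitch recording; dose–response curves, IC50 read graphically; mean of five to eight measurements.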

[6] = Half life in mouse serum; assay type: ADME, cell-free; method in brief: as §1
[7] = target: Mu-type opioid receptor (Cavia porcellus, UniProt P97266); experiment: Agonist activity at mu opioid receptor in guinea pig ileum assessed as inhibition of electrically-induced twitches; assay type: functional, tissue-based
Method in brief: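 GPI: twitches evoked at 0.1 Hz, 50 V, 0.5-ms pulse width; isometric recording; dose–response curves with IC50 derived graphically; arithmetic mean of five to eight measurements.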

[8] = target: Mu-type opioid receptor (Rattus norvegicus, UniProt P33535); experiment: Binding affinity to mu opioid receptor in rat brain synaptosome membrane by radioligand binding assay; assay type: cell membranes
Method in brief: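 Competition vs [3H]Tyr-D-Ala-Gly-MePhe-Gly-ol (DAMGO-type mu ligand) 0.5 nM, 1 h, on rat brain synaptosomal membranes (300–500 µg/mL protein) in 50 mM Tris–HCl pH 7.4; nonspecific binding with 10 µM naloxone; duplicates, repeated at least three times.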

[9] = test system: Mus musculus; experiment: Antinociceptive activity in mouse at 30 mg/kg, sc by tail flick test; assay type: functional, organism-based; set-up: dose 30 mg/kg
Method in brief: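 Mice given 30 mg/kg sc (100 µL); 50 °C warm-water tail-flick, baseline responders under 5 s kept, 10 s cut-off; latencies at 5–60 min post-dose; %MPE = 100·(TL−CL)/(10−CL); saline control; six to eight mice per group, mean with SEM.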

Sequence of Delta-type opioid receptor (Mus musculus, UniProt P32300) (P32300 whole entry): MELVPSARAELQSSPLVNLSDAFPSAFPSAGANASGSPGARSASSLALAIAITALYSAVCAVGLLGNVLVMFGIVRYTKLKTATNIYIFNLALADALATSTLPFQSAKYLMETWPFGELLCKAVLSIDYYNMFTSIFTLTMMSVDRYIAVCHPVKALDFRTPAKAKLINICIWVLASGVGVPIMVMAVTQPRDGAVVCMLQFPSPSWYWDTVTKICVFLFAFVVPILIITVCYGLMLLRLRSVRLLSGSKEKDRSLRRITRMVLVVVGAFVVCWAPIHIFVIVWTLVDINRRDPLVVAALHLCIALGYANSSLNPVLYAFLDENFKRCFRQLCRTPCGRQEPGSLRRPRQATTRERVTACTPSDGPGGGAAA
Sequence of Delta-type opioid receptor (Rattus norvegicus, UniProt P33533) (P33533 whole entry): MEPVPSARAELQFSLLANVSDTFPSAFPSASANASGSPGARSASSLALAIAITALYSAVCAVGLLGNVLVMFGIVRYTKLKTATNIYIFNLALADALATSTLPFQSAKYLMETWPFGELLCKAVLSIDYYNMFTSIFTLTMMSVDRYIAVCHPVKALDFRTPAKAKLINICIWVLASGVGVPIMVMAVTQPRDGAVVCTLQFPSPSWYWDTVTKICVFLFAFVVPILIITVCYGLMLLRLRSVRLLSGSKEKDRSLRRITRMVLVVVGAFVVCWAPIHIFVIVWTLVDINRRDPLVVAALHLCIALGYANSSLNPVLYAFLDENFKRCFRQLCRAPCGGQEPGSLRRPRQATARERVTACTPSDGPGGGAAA
Sequence of Mu-type opioid receptor (Rattus norvegicus, UniProt P33535) (P33535 whole entry): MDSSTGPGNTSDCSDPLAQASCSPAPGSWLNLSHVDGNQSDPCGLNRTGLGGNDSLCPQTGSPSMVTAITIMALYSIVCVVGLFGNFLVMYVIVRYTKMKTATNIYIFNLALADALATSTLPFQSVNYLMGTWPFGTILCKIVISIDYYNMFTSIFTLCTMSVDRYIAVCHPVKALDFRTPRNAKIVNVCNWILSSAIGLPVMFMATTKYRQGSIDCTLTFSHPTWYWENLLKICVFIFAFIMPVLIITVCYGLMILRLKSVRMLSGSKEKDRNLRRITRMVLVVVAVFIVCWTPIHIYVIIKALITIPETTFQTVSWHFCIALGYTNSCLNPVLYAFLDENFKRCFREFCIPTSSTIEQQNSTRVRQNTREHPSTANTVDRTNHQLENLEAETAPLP
Sequence of Mu-type opioid receptor (Cavia porcellus, UniProt P97266) (P97266 whole entry): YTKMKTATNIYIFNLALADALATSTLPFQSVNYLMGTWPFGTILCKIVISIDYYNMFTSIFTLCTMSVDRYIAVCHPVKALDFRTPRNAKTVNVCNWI

Compound | half-life [1] [h] | Activity [2] [%] | Ki [3] [nM] | logD [4] | IC50 [5] [nM] | half-life [6] [h] | IC50 [7] [nM] | Ki [8] [nM] | Activity [9]
COc1ccc(C[C@H](N=C(N)N)C(=O)N2CCC[C@H]2C(=O)N[C@@H](Cc2c[nH]c3ccccc23)C(=O)N[C@@H](Cc2ccc(Cl)cc2)C(N)=O)cc1 | 3.17 | 65.57 | 1370 | 1.33 | 1290 | 0.803 | 845 | 538 | 
COc1ccc(C[C@H](NC(=N)N)C(=O)N2CCC[C@@H]2C(=O)NCC(=O)N[C@@H](Cc2c[nH]c3ccccc23)C(=O)N[C@@H](Cc2ccc(Cl)cc2)C(N)=O)cc1 | 6.82 | 62.52 | 1480 | 1.64 | > 10000 | 3.6 | > 1000 | 919 | Active
COc1ccc(C[C@H](N=C(N)N)C(=O)N2CCC[C@@H]2C(=O)NCC(=O)N[C@@H](Cc2c[nH]c3ccccc23)C(=O)N[C@@H](Cc2ccccc2)C(N)=O)cc1 | 7.45 | 45.15 | > 10000 | 0.78 | > 10000 | 2.75 | > 1000 | 1060 | 
COc1ccc(C[C@H](N=C(N)N)C(=O)N2CCC[C@H]2C(=O)N[C@@H](Cc2c[nH]c3ccccc23)C(=O)N[C@@H](Cc2ccccc2)C(N)=O)cc1 | 4.3 | 40.58 | 4790 | 0.21 | 1340 | 0.522 | 988 | 792 | 
